According to publication PMC6423489 (Heliyon, 2019):
Like-named read-outs stand apart in the source and are kept apart here.

Experiments:
[1] = system: Saccharomyces cerevisia; details: ref Mohn, 1973; Bianchi et al., 1994; cited from earlier work
[2] = system: human peripheral lymphocytes; details: compared to the control group; ref Gomez-Arroyo et al. (1987); cited from earlier work
[3] = system: Escherichia coli; details: ref Mohn, 1973; Bianchi et al., 1994; cited from earlier work
[4] = system: Salmonella typhimurium; details: ref Mohn, 1973, Bianchi et al., 1994, cited from earlier work
[5] = system: human lymphocytes; details: 100 and 200 μg/mL; ref Ündeğer and Başaran (2005); cited from earlier work
[6] = system: human peripheral lymphocytes; assay: In vitro micronucleus; assay type: cell-based; details: 72 h incubation
How it was run: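 Whole blood from 3 healthy non-smoking donors (25–30 y) was treated with test compound at 0.5, 1.0 or 2.0 μg/mL in 2% DMSO for 72 h. Controls were distilled water, 2% DMSO and 10 mM EMS. Cytochalasin-B was added at 48 h and smears were Giemsa-stained. NDI was scored from 1000 cells and MN from 1000 binucleated cells per repeat, 3 donors, ANOVA.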

[7] = 10mM, 3000 binucleated cells counted

Row | SMILES | mutagenicity [1] | sister chromatid exchanges [2] | mutagenicity [3] | mutagenicity ([4]; strain TA 100) | mutagenicity ([4]; strains TA 1535, TA 1537, TA 1538, TA 98 and TA 102) | DNA damage [5] | MN within binucleat (1) ([6]; 0.5 μg/mL, 3000 binucleated cells counted) | %MN±S.E. ([6]; 0.5 μg/mL, compared with DMSO) [%] | NDI±S.E. ([6]; 0.5 μg/mL, compared with DMSO) | MN within binucleat (1) ([6]; 1.0 μg/mL, 3000 binucleated cells counted) | %MN±S.E. ([6]; 1.0 μg/mL, compared with DMSO) [%] | NDI±S.E. ([6]; 1.0 μg/mL, compared with DMSO) | MN within binucleat (1) ([6]; 2.0 μg/mL, 3000 binucleated cells counted) | %MN±S.E. ([6]; 2.0 μg/mL, compared with DMSO) [%] | MN within binucleat (1) [6, 7] | MN within binucleat (2) [6, 7] | MN within binucleat (3) [6, 7] | %MN±S.E. ([6]; 10mM, compared with distilled water) [%]
1 | CNC(=O)CSP(=S)(OC)OC [DIM] | mutagenic | increased sister chromatid exchanges | mutagenic | mutagenic | non-mutagenic | significantly increased DNA damage | 27 | 0.90 ± 0.72 | 1.54 ± 0.20 | 29 | 0.97 ± 0.63 | 1.54 ± 0.23 | 63 | 2.10 ± 0.13 |  |  |  | 
2 | COP(=S)(OC)Oc1ccc([N+](=O)[O-])cc1 [methyl parathion] |  | increased sister chromatid exchanges |  |  |  | significantly increased DNA damage |  |  |  |  |  |  |  |  |  |  |  | 
3 | CCOS(C)(=O)=O [EMS, ethyl methanesulfonate, reference compound] |  |  |  |  |  |  |  |  |  |  |  |  |  |  | 107 | 16 | 10 | 5.63 ± 1.60
